This is an account of results in ChEMBL document CHEMBL3351534, “Design, synthesis and antimycobacterial evaluation of 1-(4-(2-substitutedthiazol-4-yl)phenethyl)-4-(3-(4-substitutedpiperazin-1-yl)alkyl)piperazine hybrid analogues” (Eur J Med Chem, 2014).

In brackets after ≈: the same amount, converted by molar mass. A value given as a limit tells only on which side of the number the result lay.

Data set [1] deals with Mycobacterium tuberculosis. Briefly: Antimycobacterial activity against Mycobacterium tuberculosis H37Rv after 5 days by MABA method. It counts as functional. The following applies: 120 h. The method, boiled down:
(§1)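 MABA in 96-well plates against M. tuberculosis H37Rv. Compounds serially diluted 1:2 across columns, inoculum added, with medium-only and 3–5% DMSO solvent controls. Incubated 37 °C for 5 days. A 1:1 mix of 10× Alamar Blue and 10% Tween 80 was added and plates were reincubated 24 h at 37 °C. Blue read as no growth, pink as growth. MIC read from colour.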

A short description of data set [2]: Toxicity against mouse RAW264.7 cells assessed as inhibition of cell viability at 50 ug/mL after 72 hrs by MTT assay. Type of data set: cell-based. The following applies: read-out: INH. Summed up:
(§2)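 RAW 264.7 cells were exposed to compounds for 72 h. Viability was then scored by the cells' conversion of MTT into a formazan product, using a non-radioactive cell proliferation kit. Results were expressed as percentage growth inhibition at a single high concentration and as an approximate IC50.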

Data set [3] is described as follows: Toxicity against mouse RAW264.7 cells assessed as inhibition of cell viability after 72 hrs by MTT assay. It counts as cell-based. The method, boiled down:
as §2

Data set [4] can be described thus: Selectivity index, ratio of IC50 for mouse RAW264.7 cells to MIC for Mycobacterium tuberculosis H37Rv. Type of data set: toxicity. The following applies: read-out: Selectivity Index. Summed up:
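SI = IC50/MIC. IC50 comes from an MTT assay on RAW 264.7 cells, with viability read as conversion of MTT to formazan after 72 h exposure and % inhibition recorded at 50 µg/mL. MIC comes from the M. tuberculosis H37Rv MABA (5 days at 37 °C, Alamar Blue colour read-out).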

The test system of data set [5] is Mycobacterium tuberculosis. Briefly: Antimycobacterial activity against Mycobacterium tuberculosis H37Rv assessed as inhibition of microbial growth at 6.25 ug/mL after 5 days by MABA method. Type of data set: functional. The following applies: 120 h. Summed up: as §1
Data set [6] relates to Mycobacterium tuberculosis. Briefly: Antimycobacterial activity against Mycobacterium tuberculosis H37Rv assessed as inhibition of microbial growth at 3.125 ug/mL after 5 days by MABA method. It counts as functional. Conditions: 120 h. The method, boiled down:
as §1

For data set [7], the system named is Mycobacterium tuberculosis. Briefly: Antimycobacterial activity against Mycobacterium tuberculosis H37Rv assessed as inhibition of microbial growth at 1.56 ug/mL after 5 days by MABA method. The following applies: 120 h. Type of data set: functional. The method, boiled down:
as §1

In data set [1], `Nc1nc(-c2ccc(CCN3CCN(CCCCCN4CCN(c5ccc([N+](=O)[O-])cc5)CC4)CC3)cc2)cs1` registered an MIC of 6.25 µg/mL (≈ 11.1 µM). The cytotoxicity at 72 h, 50 ug/mL in data set [2] is 44.6%. In data set [3], the IC50 at 72 h is above 50 µg/mL. Also, in data set [4], the selectivity ratio is above 7. The inhibition at 6.25 µg/mL in data set [5] worked out at 99%.

`Nc1nc(-c2ccc(CCN3CCN(CCCN4CCN(c5ccccc5Cl)CC4)CC3)cc2)cs1` returned an MIC in data set [1] of 50 µg/mL (≈ 95.2 µM).

For `Nc1nc(-c2ccc(CCN3CCN(CCCCN4CCN(c5ccccn5)CC4)CC3)cc2)cs1`, in data set [1], the minimum inhibitory concentration (MIC) stood at 12.5 µg/mL (≈ 24.7 µM).

In turn, `CNc1nc(-c2ccc(CCN3CCN(CCCN4CCN(c5ccccc5Cl)CC4)CC3)cc2)cs1` gave an MIC in data set [1] of 12.5 µg/mL (≈ 23.2 µM).

As for `CNc1nc(-c2ccc(CCN3CCN(CCCCN4CCN(c5ccccn5)CC4)CC3)cc2)cs1`, the MIC in data set [1] is 25 µg/mL (≈ 48.1 µM).

With `CNc1nc(-c2ccc(CCN3CCN(CCCCN4CCN(C(c5ccccc5)c5ccccc5)CC4)CC3)cc2)cs1`, inhibition of growth in data set [1] (MIC) required 50 µg/mL (≈ 82.1 µM).

In the case of `CNc1nc(-c2ccc(CCN3CCN(CCCN4CCN(c5ccc([N+](=O)[O-])cc5)CC4)CC3)cc2)cs1`, in data set [1], the lowest concentration to inhibit growth (MIC) was 12.5 µg/mL (≈ 22.7 µM).

As for `Cc1nc(-c2ccc(CCN3CCN(CCCN4CCN(c5ccc([N+](=O)[O-])cc5)CC4)CC3)cc2)cs1`, the MIC in data set [1] was 50 µg/mL (≈ 93.5 µM).

Regarding `CNc1nc(-c2ccc(CCN3CCN(CCCCN4CCN(c5ccccc5)CC4)CC3)cc2)cs1`, the MIC in data set [1] was 12.5 µg/mL (≈ 24.1 µM).

Compound `Nc1nc(-c2ccc(CCN3CCN(CCCCN4CCN(c5ccc([N+](=O)[O-])cc5)CC4)CC3)cc2)cs1` had an MIC in data set [1] of 12.5 µg/mL (≈ 22.7 µM).

In the case of `CNc1nc(-c2ccc(CCN3CCN(CCCN4CCN(c5ccccc5)CC4)CC3)cc2)cs1`, the minimal inhibitory concentration (MIC) in data set [1] is 50 µg/mL (≈ 99.1 µM).

In data set [1], `Nc1nc(-c2ccc(CCN3CCN(CCCCN4CCN(C(c5ccccc5)c5ccccc5)CC4)CC3)cc2)cs1` gave a minimal inhibitory concentration (MIC) of 3.12 µg/mL (≈ 5.25 µM). For the same compound, the cytotoxicity at 72 h, 50 ug/mL in data set [2] was found to be 46.4%. Further, the half-maximal inhibitory concentration (IC50) at 72 h in data set [3] was above 50 µg/mL. The selectivity ratio in data set [4] is above 15. For the same compound, the inhibition at 3.125 µg/mL in data set [6] came out at 99%.

Take `CNc1nc(-c2ccc(CCN3CCN(CCCCN4CCN(c5ccccc5Cl)CC4)CC3)cc2)cs1`: in data set [1], the MIC was 3.12 µg/mL (≈ 5.65 µM). Besides, in data set [2], the cytotoxicity at 72 h, 50 ug/mL is 40.4%. Moreover, the IC50 at 72 h in data set [3] is above 50 µg/mL. Also, the selectivity ratio in data set [4] was above 15. Moreover, in data set [6], the inhibition at 3.125 µg/mL was 99%.

For the compound `Cc1nc(-c2ccc(CCN3CCN(CCCN4CCN(c5ccccn5)CC4)CC3)cc2)cs1`, the MIC in data set [1] is 50 µg/mL (≈ 102 µM).

`Nc1nc(-c2ccc(CCN3CCN(CCCCN4CCN(c5ccccc5Cl)CC4)CC3)cc2)cs1` displayed an MIC in data set [1] of 50 µg/mL (≈ 92.7 µM).

In turn, `CNc1nc(-c2ccc(CCN3CCN(CCCN4CCN(c5ccccn5)CC4)CC3)cc2)cs1` had an MIC in data set [1] of 12.5 µg/mL (≈ 24.7 µM).

As to `Cc1nc(-c2ccc(CCN3CCN(CCCN4CCN(c5ccccc5Cl)CC4)CC3)cc2)cs1`, the MIC in data set [1] came out at 50 µg/mL (≈ 95.4 µM).

In the case of `Cc1nc(-c2ccc(CCN3CCN(CCCN4CCN(C(c5ccccc5)c5ccccc5)CC4)CC3)cc2)cs1`, in data set [1], inhibition of growth (MIC) required 6.25 µg/mL (≈ 10.8 µM). Besides, the cytotoxicity at 72 h, 50 ug/mL in data set [2] amounted to 42.8%. The IC50 at 72 h in data set [3] is above 50 µg/mL. For the same compound, in data set [4], the selectivity ratio was above 7. Further, in data set [5], the inhibition at 6.25 µg/mL turned out to be 99%.

As to `NNC(=O)c1ccncc1` [ISONIAZID], the MIC in data set [1] came out at 0.05 µg/mL (≈ 0.365 µM).

With `CO[C@H]1/C=C/O[C@@]2(C)Oc3c(C)c(O)c4c(O)c(c(/C=N/N5CCN(C)CC5)c(O)c4c3C2=O)NC(=O)/C(C)=C\C=C\[C@H](C)[C@H](O)[C@@H](C)[C@@H](O)[C@@H](C)[C@H](OC(C)=O)[C@@H]1C` [RIFAMPIN], the MIC in data set [1] was determined as 0.1 µg/mL (≈ 0.122 µM).

Consider `Nc1nc(-c2ccc(CCN3CCN(CCCN4CCN(C(c5ccccc5)c5ccccc5)CC4)CC3)cc2)cs1`, for which, in data set [1], the MIC was found to be 3.12 µg/mL (≈ 5.38 µM). The cytotoxicity at 72 h, 50 ug/mL in data set [2] was 38.4%. Moreover, the IC50 at 72 h in data set [3] is above 50 µg/mL. Also, in data set [4], the selectivity ratio is above 15. Further, the inhibition at 3.125 µg/mL in data set [6] stood at 99%.

In data set [1], `Cc1nc(-c2ccc(CCN3CCN(CCCN4CCN(c5ccccc5)CC4)CC3)cc2)cs1` returned a minimal inhibitory concentration (MIC) of 25 µg/mL (≈ 51 µM).

The compound `Nc1nc(-c2ccc(CCN3CCN(CCCN4CCN(c5ccccc5)CC4)CC3)cc2)cs1` registered an MIC in data set [1] of 3.12 µg/mL (≈ 6.37 µM). Besides, the cytotoxicity at 72 h, 50 ug/mL in data set [2] worked out at 35.6%. Moreover, in data set [3], the IC50 at 72 h was above 50 µg/mL. Also, in data set [4], the selectivity ratio was above 15. Besides, the inhibition at 3.125 µg/mL in data set [6] amounted to 99%.

On to `Nc1nc(-c2ccc(CCN3CCN(CCCCN4CCN(c5ccccc5)CC4)CC3)cc2)cs1`, for which, in data set [1], the minimum inhibitory concentration (MIC) stood at 25 µg/mL (≈ 49.5 µM).

As for `CNc1nc(-c2ccc(CCN3CCN(CCCN4CCN(C(c5ccccc5)c5ccccc5)CC4)CC3)cc2)cs1`, in data set [1], the MIC came to 1.56 µg/mL (≈ 2.62 µM). Further, in data set [2], the cytotoxicity at 72 h, 50 ug/mL is 31.8%. In addition, the IC50 at 72 h in data set [3] is above 50 µg/mL. Moreover, the selectivity ratio in data set [4] is above 30. Also, the inhibition at 1.56 µg/mL in data set [7] was 99%.

For the compound `CNc1nc(-c2ccc(CCN3CCN(CCCCN4CCN(c5ccc([N+](=O)[O-])cc5)CC4)CC3)cc2)cs1`, the MIC in data set [1] amounted to 50 µg/mL (≈ 88.7 µM).

The compound `Nc1nc(-c2ccc(CCN3CCN(CCCN4CCN(c5ccccn5)CC4)CC3)cc2)cs1` registered an MIC in data set [1] of 3.12 µg/mL (≈ 6.36 µM). Also, the cytotoxicity at 72 h, 50 ug/mL in data set [2] worked out at 38.1%. In addition, the IC50 at 72 h in data set [3] is above 50 µg/mL. Further, the selectivity ratio in data set [4] is above 15. In addition, in data set [6], the inhibition at 3.125 µg/mL was found to be 99%.

As for `Nc1nc(-c2ccc(CCN3CCN(CCCN4CCN(c5ccc([N+](=O)[O-])cc5)CC4)CC3)cc2)cs1`, in data set [1], inhibition of growth (MIC) required 6.25 µg/mL (≈ 11.7 µM). The cytotoxicity at 72 h, 50 ug/mL in data set [2] was 36.5%. Moreover, in data set [3], the IC50 at 72 h is above 50 µg/mL. In addition, the selectivity ratio in data set [4] is above 7. Besides, the inhibition at 6.25 µg/mL in data set [5] is 99%.
